Source: article PMC11954587 (JAC-Antimicrobial Resistance, 2025)
Entries after “also recorded” stand apart in the source; their conditions may differ. Read-outs that look alike come from different tables or passages of the source. Residues, ends and D or L forms follow the SMILES beside them.

How the values were obtained:
[1] = patients with bloodstream infections; cited from earlier work
epithelial cells = conditions: in vitro; cited from earlier work
[2] = tested on: multi-drug-resistant Gram-negative bacteria; format: in vivo, human; conditions: for Microbiology efficacy (TOC): test of cure visit, 14-days post treatment
Method in brief: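 VAP was diagnosed by positive sputum culture of multi-drug-resistant Gram-negative bacteria plus clinical signs, laboratory tests and CT. Aerosol: 50 mg powder dissolved in 5 mL distilled water, given whole or split into two 25 mg doses, nebulized over 30 min by vibrating mesh device, combined with IV dosing. Outcomes were assessed at end of treatment and test of cure.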

P. aeruginosa strains = conditions: animal model, cited from earlier work
K. pneumoniae = conditions: cited from earlier work
[3] = cited from earlier work
[4] = Adverse events in VAP patients during polymyxin B treatment; format: in vivo, human
[5] = aerosolized delivery of CMS; cited from earlier work
[6] = four patients during polymyxin B treatment

CC[C@H](C)CCCCC(=O)N[C@@H](CCN)C(=O)N[C@H](C(=O)N[C@@H](CCN)C(=O)N[C@H]1CCNC(=O)[C@H]([C@@H](C)O)NC(=O)[C@H](CCN)NC(=O)[C@H](CCN)NC(=O)[C@H](CC(C)C)NC(=O)[C@@H](Cc2ccccc2)NC(=O)[C@H](CCN)NC1=O)[C@@H](C)O [polymyxin B] (HELM PEPTIDE1{[CC[C@H](C)CCCCC(=O)[*:2]].[Dab].T.[Dab].[Dab].[Dab].[dF].L.[Dab].[Dab].T}$PEPTIDE1,PEPTIDE1,5:R3-11:R2$$$V2.0)
elimination half-life [1]: 12.5 ± 3.11 h
concentration that induced toxic metabolic response perturbations (epithelial cells): 1000 µM
Clinical outcome (EOT and TOC) ([2]; Patient 1, CRKP VAP, inhalation 25 mg + intravenous 50 mg q12h, 5 d): improved
Microbiology efficacy (TOC) ([2]; Patient 1, organism found): CRKP
Microbiology efficacy (TOC) ([2]; Patient 2): negative
Note (sputum culture during treatment) ([2]; Patient 3, inhalation 25 mg + intravenous 75 mg q12h): CRKP and CRPA were negative after treatment for 6 days, then Serratia marcescens and Chryseobacterium meningosepticum showed positive
Microbiology efficacy (TOC) ([2]; Patient 3): CRKP and CRPA negative
Clinical outcome (EOT and TOC) ([2]; Patient 4, CRE (E. cloacae) VAP, inhalation 25 mg + intravenous 75 mg q12h, 11 d): improved
Microbiology efficacy (TOC) ([2]; Patient 4): negative
clinical improvement or cure / alleviation of clinical symptoms (patients) ([2]; four VAP patients, aerosolized and intravenous polymyxin B): Three of the patients exhibited alleviation of clinical symptoms; also recorded: three of them reaching clinical improvement or cure
bacterial eradication (patients) ([2]; four VAP patients, aerosolized and intravenous polymyxin B, sputum culture): All four patients achieved bacterial eradication
maximum ELF concentrations (P. aeruginosa strains; aerosolized): 184.0 ± 35.1 mg/L
lung histopathology (P. aeruginosa strains; at maximum ELF concentrations 184.0 ± 35.1 mg/L): reduced lung inflammation and preserved lung epithelial integrity
eradication rate of K. pneumoniae (K. pneumoniae; aerosol 50 mg twice a day (with intravenous), P < 0.003): 92.1%
eradication rate of K. pneumoniae (K. pneumoniae; intravenous treatment alone): 70.1%
cure and improved rates ([3]; aerosol doses of 50 mg twice a day, VAP patients): 95%
clinical outcome ([3]; inhaled polymyxin B, pneumonia patients): favourable clinical outcome of cure and improvement
Adverse events ([4]; Patient 1, inhalation 25 mg + intravenous 50 mg q12h, 5 d): none
Adverse events ([4]; Patient 2, inhalation 25 mg + intravenous 100 mg q12h, 5 d): none
Adverse events ([4]; Patient 3, inhalation 25 then 50 mg + intravenous 75 mg q12h, 12 d): hyperpigmentation
Adverse events ([4]; Patient 4, inhalation 25 mg + intravenous 75 mg q12h, 11 d): hyperpigmentation
nephrotoxicity [4, 6]: No cases of nephrotoxicity
neurotoxicity [4, 6]: no reports of neurotoxicity
hyperpigmentation (number of patients) ([4]; of four patients): two patients
chest CT imaging ([4]; patients, combined aerosol and intravenous treatment): recovery of chest CT imaging

colistimethate [CMS]
rate of clinical cure (OR) [5]: 1.61
rate of microbiological eradication (OR) [5]: 1.37
